Only some compounds are listed: those with a hit (about 3.4% of all), similar ones and a draw of the others.
Runt-SMMHC FRET = inhibitors of human RUNX1 Runt domain binding to CBFb-SMMHC; Q01196+Q13951; Cerulean-Runt/Venus-CBFb-SMMHC FRET ratio 530/480, 1 h; hit rate 0.74% among 220,000; inhibition, % at 20 µM;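 active means mean inhibition across duplicate retests at 20 µM reaching about 50%, limit read from the data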;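 further: 0% = DMSO wells and 100% = wells with excess untagged CBFb-SMMHC; inhibitors lower the FRET ratio by blocking Runt binding to CBFb-SMMHC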
RanGTP-Imp inh = disruptors of Ran-importin-beta complex formation – biochemical, FRET, CFP-Ran, YFP-importin-beta, homogeneous, primary screen; cell-free CFP-Ran/YFP-importin-beta FRET ratio; inhibition, % (concentration not given with the values); AID 2216; hit rate 1.1% among 300,000;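 active means more than half of the replicate wells show a fall in the fluorescence ratio signal beyond about 16%, limit read from the data, passing the limit was not always enough; inconclusive means exactly half of the replicate wells pass the set limit; inactive means fewer than half of replicates pass the limit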;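 further: 0% = DMSO wells and 100% = Ran loaded with GDP instead of GTP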
PHOSPHO1 block = PHOSPHO1 (human) inhibition | Q8TCT1 | recombinant PHOSPHO1, absorbance phosphatase assay | inhibition, % at 13.3 µM | hit rate 1.1% among 290,000 | AID 1565; in the data active means inhibition above about 60%
HMGR II inh = inhibitors of class II HMG-CoA reductase from Enterococcus faecalis; AID 1066; hit rate 0.41% among 190,000; inhibition, % at 10 µM; purified E. faecalis HMGR, NADPH absorbance 340 nm kinetic;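 active means inhibition above a set limit, the median over all tested compounds plus 3 SD, cut at about 9.5% in these data; inconclusive means no clear call, values can overlap the other calls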;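 further: enzyme runs in reverse so mevalonate oxidation gives rising NADPH absorbance; 0% = complete reaction with DMSO and 100% = background rate lacking mevalonate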
Wee1 degr inh = inhibitors of human Wee1 degradation | HeLa Luc-Wee1K328M stability, luciferase luminescence; 100% = proteasome inhibitor MG132 effect | reporter increase, % at 5 µM | hit rate 1.2% among 220,000 | P30291;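 active means activation above the mean of all tested compounds plus 3 SD, set per screening run, cut at about 8.8% in these data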;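 further: cells exposed to compound for 20 h before luminescence read; 0% = DMSO alone and 100% = MG132 at 30 µM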
Target sequence (P30291 whole entry K328M): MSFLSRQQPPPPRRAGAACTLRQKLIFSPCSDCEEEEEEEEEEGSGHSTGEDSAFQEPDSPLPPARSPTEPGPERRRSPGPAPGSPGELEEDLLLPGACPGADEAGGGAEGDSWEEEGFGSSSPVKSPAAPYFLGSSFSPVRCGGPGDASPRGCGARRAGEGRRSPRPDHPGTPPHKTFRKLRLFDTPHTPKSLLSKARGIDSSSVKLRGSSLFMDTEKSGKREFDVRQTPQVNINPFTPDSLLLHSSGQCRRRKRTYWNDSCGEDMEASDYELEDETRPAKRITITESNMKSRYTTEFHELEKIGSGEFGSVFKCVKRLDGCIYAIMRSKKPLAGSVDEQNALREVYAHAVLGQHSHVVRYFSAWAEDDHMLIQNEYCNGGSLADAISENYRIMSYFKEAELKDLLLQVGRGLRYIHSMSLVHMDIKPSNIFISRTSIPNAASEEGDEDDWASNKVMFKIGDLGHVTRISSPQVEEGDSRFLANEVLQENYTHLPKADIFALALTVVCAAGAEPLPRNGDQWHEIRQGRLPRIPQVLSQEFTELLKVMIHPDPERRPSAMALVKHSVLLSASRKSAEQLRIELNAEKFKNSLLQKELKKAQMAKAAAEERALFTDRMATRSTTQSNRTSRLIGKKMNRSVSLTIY
Runt-CBFb FRET = inhibitors of human RUNX1 Runt domain binding to CBFb. Q01196+Q13951. Cerulean-Runt/Venus-CBFb FRET ratio 530/480, 1 h. inhibition, % at 20 µM. hit rate 0.46% among 220,000. AID 1496;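 active means inhibition over about 50% at 20 µM in the single-dose screen, limit read from the data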;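 further: 0% = DMSO wells and 100% = excess unlabeled CBFb competitor control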
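Measured by: fluorescence energy transfer, 422 nm excitation, 530/480 nm emission; test system: Cerulean-tagged RUNX1 Runt domain (FRET donor) fusion protein; buffer or medium: Tris pH 7.5 buffer with BSA; compound: one dose, 20 µM compound, 1% DMSO; times: two 1 h room-temperature incubations shielded from light; benchmarks: unlabeled CBFb 5 µM, positive control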
YIC FRET counter = counter-screen for RanGTP-importin-beta inhibitors: YIC FRET probe. shares compounds with RanGTP-Imp inh. Purified YIC probe, intramolecular FRET ratio YFP/CFP. IC50, µM. hit rate 40% among 1,000. AID 435026;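 active means fitted half-maximal inhibitory concentration no more than tenfold above the top dose tested; inconclusive means flat fit with 30 to 70% activity, or poor fit; inactive means half-maximal concentration beyond tenfold above the top dose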
Starred values were filed as active, the others as inactive; ? = inconclusive; . = not tested or not shown; ! = not active in a repeat.

SMILES	Runt-SMMHC FRET	RanGTP-Imp inh	PHOSPHO1 block	HMGR II inh	Wee1 degr inh	Runt-CBFb FRET	YIC FRET counter
O=C(O)c1ccccc1P(=O)(c1ccccc1)c1ccccc1	-1	16*	27	-1	2	1	>50
COc1ccc(OCc2nnc(SCC(N)=O)n2N)cc1	-2	8	7	-1	1	3	.
N=c1c2c(-c3ccccc3)c(-c3ccccc3)n(Cc3ccco3)c2ncn1CCCn1ccnc1	3	3	-3	-2	2	0	.
O=C(c1ccccc1)c1cc2ccccc2oc1=O	.	-1	38	.	.	.	.
Cc1ccc(-c2cc3nc(-c4ccccc4)cc(N4CCC5(CC4)OCCO5)n3n2)cc1	-3	29*	-10	-6	1	-5	5.6*
O=c1[nH]c(CCC2CCCC2)nc2ccccc12	1	-2	-9	-4	-1	0	.
N#C/C(=C\c1ccc(-c2ccc(F)cc2)o1)C(=O)Nc1nc(-c2cccs2)cs1	-32	19*	7	-5	2	-9	>50
CC1CC1c1ccc(/C=C(\C#N)C(=O)Nc2ccccc2Cl)o1 (centres undefined)	-1	36*	8	-3	3	-5	52*
O=C(CCCC(=O)Nc1ccccc1Br)N/N=C/c1c(F)cccc1Cl	.	-2	39	.	.	.	.
COc1ccc(Cl)cc1NC(=O)c1noc(C)c1[N+](=O)[O-]	.	0	-6	.	.	.	.
CCc1ccc(CNc2ccc3c(c2)ncn3C(C)(C)C)cc1	.	18*	19	.	.	.	>50
CC(=O)c1ccc(S(=O)(=O)N2CCCC(N(C)CCc3ccccn3)C2)cc1 (centres undefined)	.	1	-33	.	.	.	.
COc1ccc(S(=O)(=O)N2CCC(C(=O)NCCC(=O)Nc3cccc(Cl)c3)CC2)cc1	.	0	26	.	.	.	.
CC(C)Sc1nc(N2CCOCC2)c2c(c1C#N)CC(C)(C)N(C)C2	79*	27*	26	0	-1	36	39*
Cc1c(NS(=O)(=O)c2cc(Br)cc3c2N(C(=O)C2CC2)CC3)c(=O)n(-c2ccccc2)n1C	-2	0	2	1	-3	0	.
Cc1csc2ncnc(NC3CCN(Cc4ccccc4)CC3)c12	-6	19*	29	.	-2	1	>50
CSc1ncccc1C(=O)OCC(=O)c1cc2ccccc2o1	0	19*	-4	.	-3	-4	>50
CC(C)Cc1nn2c(N)c(/C=C3\C=Nc4ccccc43)c(=O)nc2s1	-54	25*	20	-1	0	-85	>50
O=C(NC1CCN(c2ncccn2)CC1)c1cccc(F)c1	.	3	38	.	.	.	.
O=C1OCc2cc(NC(=O)C3CCCO3)ccc21 (centres undefined)	-1	0	-34	2	0	0	.
CN1C(=O)C(O)(C2CCCCCC2=O)c2ccccc21 (centres undefined)	.	3	.	.	.	.	.
Nc1nc(CSc2nc3ccccc3s2)nc(N2CCCCC2)n1	1	36*	18	-11	-2	-1	>50
CCOc1ccc(S(=O)(=O)N2CCCC(C(=O)NCc3ccncc3)C2)cc1C (centres undefined)	.	-2	43	.	.	.	.
C=CCn1c(O)c(N=NC(=S)Nc2ccccc2F)c2cc(S(=O)(=O)N3CCOCC3)ccc21	-7	18*	-13	-2	0	0	>50
OCCNc1c2ccccc2nc2c(F)c(F)c(F)c(F)c12	.	20*	-12	-7	3	47	6.5*
SMILES	Runt-SMMHC FRET	RanGTP-Imp inh	PHOSPHO1 block	HMGR II inh	Wee1 degr inh	Runt-CBFb FRET	YIC FRET counter
Cc1ccc(-c2c(C(=O)N/N=C/c3ccc4c(c3)OCO4)nnn2-c2nonc2N)cc1	.	23*	24	.	.	.	>50
CC(C(=O)NCCS(=O)(=O)c1ccc(Br)cc1)S(=O)(=O)c1ccc(Cl)cc1 (centres undefined)	.	-2	11	.	.	.	.
CCC(C(=O)OC)n1cnc2c(nnn2-c2ccc(OC)cc2)c1=O (centres undefined)	0	1	1	-3	-2	1	.
COc1ccc(NC(=O)/C(C#N)=C\c2ccc(N3CCOCC3)o2)cc1	-90	18*	45	4	-1	-17	47*
CCC(=O)N(CC(=O)Nc1sc(C)c(C)c1C(N)=O)C1CCCC1	2	22*	0	-5	-1	1	>50
NC(=O)c1ccccc1NC(=O)CC12CC3CC(CC(C3)C1)C2	.	-6	30	.	.	.	.
Cc1ccccc1Cn1nnc(-c2cccc(C(=O)O)c2)n1	-2	16*	16	1	2	0	>50
Cc1cc(Nc2ccccc2)nc2cc(O)ccc12	64*	18*	-4	-2	-3	43	49*
COCc1cc(=O)[nH]c(/N=C(\N)Nc2cccc(C)c2)n1	-5	1	17	2	2	1	.
O=C(O)c1cn(Cc2cccnc2)c(=O)c2ccccc12	1	18*	16	-2	-4	-1	>50
CSC1=NNC(c2ccc(C(C)(C)C)cc2)=NN1	2	-2	46	.	0	1	.
O=Cc1c(N2CCCCC2)nc2ccccn2c1=O	-4	-3	26	-2	0	1	.
Cc1ccc(SC(C)C(=O)Nc2ccncc2)cc1 (centres undefined)	2	-3	-20	-7	3	0	.
CSCCC(NS(=O)(=O)c1ccc(C)cc1)C(=O)N1CCN(S(=O)(=O)c2ccc(F)cc2)CC1 (centres undefined)	.	7	.	.	.	.	.
Nc1nc(NC(=O)CCC(=O)O)nn1-c1ccccc1	-2	2	43	.	1	3	.
COc1cccc(NC(=O)Nc2ccc3c(c2)N(C)C(=O)CS3)c1	-3	20*	3	-6	2	-1	>50
CC(C)CNC(=O)CN(c1ccccc1)S(=O)(=O)c1ccccc1[N+](=O)[O-]	.	4	32	.	.	.	.
CC1CCc2sc(C(=O)OCC(=O)NC(C)C)cc2C1 (centres undefined)	2	2	2	-1	0	-2	.
COCCCn1c(=N)c(C(=O)NCc2ccc3c(c2)OCO3)cc2c(=O)n3ccccc3nc21	172*	36*	9	3	1	79*	25*
NS(=O)(=O)c1ccc(CCNC(=O)C2CCN(S(=O)(=O)c3ccc(Br)s3)CC2)cc1	3	24*	4	-1	-3	-1	>50

From PubChem
